Reference: ChEMBL document CHEMBL1130404, “Synthesis and evaluation of polycyclic pyrazolo[3,4-d]pyrimidines as PDE1 and PDE5 cGMP phosphodiesterase inhibitors” (J Med Chem, 1997)

Key:
[1] = target: cGMP-specific 3',5'-cyclic phosphodiesterase (Bos taurus, UniProt Q28156); experiment: Inhibition of phosphodiesterase 5 from bovine lung
Outline: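 Purified bovine lung enzyme in 50 mM Tris-HCl (pH 7.5), 2 mM MgCl2, 0.1 mg/mL BSA with 1 μM [3H]cGMP as substrate, incubated 30 min at 30 °C. IC50 derived from percent inhibition plotted against log molar concentration; run in duplicate, mean of two reported.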

[2] = target: 3',5'-cyclic-nucleotide phosphodiesterase (Bos taurus, UniProt A0A3Q1M1E8); experiment: Inhibition of Phosphodiesterase 3 from bovine heart
Chain of 3',5'-cyclic-nucleotide phosphodiesterase (A0A3Q1M1E8 1-1126): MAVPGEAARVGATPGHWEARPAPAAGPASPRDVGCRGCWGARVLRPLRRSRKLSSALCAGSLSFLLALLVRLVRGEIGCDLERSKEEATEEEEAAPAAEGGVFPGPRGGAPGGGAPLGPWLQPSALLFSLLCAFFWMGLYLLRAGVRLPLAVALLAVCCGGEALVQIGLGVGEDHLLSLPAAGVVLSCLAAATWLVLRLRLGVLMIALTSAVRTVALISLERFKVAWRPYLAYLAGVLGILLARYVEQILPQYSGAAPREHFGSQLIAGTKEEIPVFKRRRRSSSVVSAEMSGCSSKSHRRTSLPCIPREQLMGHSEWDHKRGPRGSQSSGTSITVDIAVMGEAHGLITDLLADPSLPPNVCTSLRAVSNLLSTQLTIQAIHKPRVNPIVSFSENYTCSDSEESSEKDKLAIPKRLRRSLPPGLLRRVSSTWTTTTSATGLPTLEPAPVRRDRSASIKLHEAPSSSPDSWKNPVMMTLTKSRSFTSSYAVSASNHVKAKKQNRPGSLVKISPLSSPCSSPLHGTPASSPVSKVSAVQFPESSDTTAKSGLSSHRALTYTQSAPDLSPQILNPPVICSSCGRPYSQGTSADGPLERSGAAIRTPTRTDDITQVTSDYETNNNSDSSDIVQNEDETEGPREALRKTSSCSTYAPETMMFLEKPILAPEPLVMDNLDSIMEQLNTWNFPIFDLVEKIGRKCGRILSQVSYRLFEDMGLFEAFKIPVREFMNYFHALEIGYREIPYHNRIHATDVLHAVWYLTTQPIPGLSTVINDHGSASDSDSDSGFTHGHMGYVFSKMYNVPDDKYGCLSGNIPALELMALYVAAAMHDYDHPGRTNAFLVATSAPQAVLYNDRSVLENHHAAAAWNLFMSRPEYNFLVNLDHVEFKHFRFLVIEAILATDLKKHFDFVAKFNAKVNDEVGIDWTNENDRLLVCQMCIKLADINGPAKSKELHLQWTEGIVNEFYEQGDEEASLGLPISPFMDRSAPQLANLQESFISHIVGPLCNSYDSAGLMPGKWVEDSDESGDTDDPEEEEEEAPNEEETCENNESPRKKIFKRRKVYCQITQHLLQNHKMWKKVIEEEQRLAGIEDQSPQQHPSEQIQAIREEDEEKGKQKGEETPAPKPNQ
Outline: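 Enzymes purified from bovine heart (PDE3) or canine kidney (PDE4); 1 μM [3H]cAMP substrate, 50 mM Tris-HCl pH 7.5, 2 mM MgCl2, 0.1 mg/mL BSA, 30 min at 30 °C. IC50 taken from % inhibition vs log molar concentration; duplicates, mean reported.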

Phosphodiesterase 1 = Phosphodiesterase 1 (Bos taurus, UniProt Q01061+P14100); experiment: Inhibition of phosphodiesterases PDE1 from bovine aorta; format: protein assay
Outline: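 Bovine aorta enzyme; 50 mM Tris-HCl pH 7.5, 2 mM MgCl2, 0.1 mg/mL BSA, 1 mM CaCl2, 0.1 μM calmodulin, 1 μM [3H]cGMP substrate; 30 min at 30 °C. IC50 read from % inhibition vs log molar concentration curve; duplicates, mean reported.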

Rattus norvegicus [3] = experiment: Antihypertensive activity in spontaneously hypertensive rats at 25 mg/kg administered orally; format: functional; details: route oral
Outline: (§1)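 Spontaneously hypertensive rats dosed orally with aqueous solution or suspension in 0.4% methylcellulose vehicle. Value is peak change in mean arterial pressure relative to a vehicle-treated control group.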

[4] = target: T1, cGMP-dependent 3',5'-cyclic phosphodiesterase (Bos taurus, UniProt P14099); experiment: Inhibition of Phosphodiesterase 2 from bovine adrenal cortex
T1 sequence (P14099 whole entry): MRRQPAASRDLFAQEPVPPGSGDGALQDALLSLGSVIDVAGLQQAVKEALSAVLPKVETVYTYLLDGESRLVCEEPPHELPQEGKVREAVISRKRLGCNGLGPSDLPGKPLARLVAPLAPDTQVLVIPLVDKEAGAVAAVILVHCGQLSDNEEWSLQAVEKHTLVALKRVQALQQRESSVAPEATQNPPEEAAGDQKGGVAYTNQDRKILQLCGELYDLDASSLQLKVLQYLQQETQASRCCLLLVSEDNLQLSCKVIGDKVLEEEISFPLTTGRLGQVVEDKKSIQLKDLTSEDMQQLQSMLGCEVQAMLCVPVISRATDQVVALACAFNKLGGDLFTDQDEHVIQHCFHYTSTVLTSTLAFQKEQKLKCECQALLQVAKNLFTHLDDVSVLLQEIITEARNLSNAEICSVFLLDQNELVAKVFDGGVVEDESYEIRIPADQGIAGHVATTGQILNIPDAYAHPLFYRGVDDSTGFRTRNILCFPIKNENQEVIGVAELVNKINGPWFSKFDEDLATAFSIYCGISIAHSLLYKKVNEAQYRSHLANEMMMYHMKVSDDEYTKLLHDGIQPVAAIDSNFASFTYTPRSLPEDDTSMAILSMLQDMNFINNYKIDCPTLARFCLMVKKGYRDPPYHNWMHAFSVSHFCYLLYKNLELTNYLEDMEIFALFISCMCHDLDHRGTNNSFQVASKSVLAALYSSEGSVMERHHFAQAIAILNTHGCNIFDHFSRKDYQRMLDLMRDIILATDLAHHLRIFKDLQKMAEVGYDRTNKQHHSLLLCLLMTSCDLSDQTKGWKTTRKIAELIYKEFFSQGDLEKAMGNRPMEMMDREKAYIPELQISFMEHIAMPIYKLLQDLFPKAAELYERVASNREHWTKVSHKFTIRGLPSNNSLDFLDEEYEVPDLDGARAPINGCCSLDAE
Outline: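 Recombinant bovine adrenal cortex enzyme; [3H]cAMP substrate in 50 mM Tris-HCl pH 7.5, 2 mM MgCl2, 0.1 mg/mL BSA, mixture also holding 5 μM cGMP; 30 min, 30 °C. IC50 from inhibition vs log molar concentration curve; duplicate determinations averaged.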

Rattus norvegicus [5] = experiment: Antihypertensive activity in spontaneously hypertensive rats at 10 mg/kg administered orally; format: functional; details: route oral; outline: as §1
[6] = target: Phosphodiesterase 4 (Canis familiaris); experiment: Inhibition of phosphodiesterase PDE4 from canine kidney

IC50 [1] [nM] | IC50 [2] [nM] | IC50 (Phosphodiesterase 1) [nM] | IC50 [4] [nM] | IC50 [6] [nM] | SMILES | Delta mmHg (Rattus norvegicus [3]) | Delta mmHg (Rattus norvegicus [5]) | Delta mmHg (Rattus norvegicus [5]; 10 mg/kg)
140 | 42000 | 18 | – | – | CN1C(=O)c2c(nn(C)c2Cc2ccccc2)N2CC(C)(C)N=C12 | – | – | –
3100 | 55000 | 29000 | – | – | CN1C(=O)c2cnn(Cc3ccccc3)c2N2C1=N[C@@H]1CCC[C@@H]12 (racemic) | -14 | – | –
75 | 55000 | 60 | 11000 | 230 | CN1C(=O)c2c(nn(C)c2Cc2ccccc2)N2CC3(CCCC3)N=C12 | – | -33 | –
100 | 90000 | 20 | – | – | CC(C)[C@@H]1CN2C(=N1)N(C)C(=O)c1c2nn(C)c1Cc1ccccc1 | – | – | –
1000 | 50000 | 2000 | – | – | Cc1nn(Cc2ccccc2)c2c1C(=O)N(C)C1=N[C@@H]3CCC[C@@H]3N12 | – | -3 | –
190 | > 100000 | 1100 | – | – | CN1C(=O)c2c(Cc3ccccc3)n[nH]c2N2C1=N[C@@H]1CCC[C@@H]12 (racemic) | -16 | – | –
– | – | – | – | – | Cc1nc2c(n1Cc1ccccc1)C(=O)N(C)C1=N[C@@H]3CCC[C@@H]3N12 | – | -28 | –
140 | 85000 | 160 | – | – | CN1C(=O)c2c(nn(C)c2Cc2ccccc2)N2C1=N[C@@H]1CCC[C@@H]12 (racemic) | – | – | -18
2900 | > 100000 | 18000 | – | – | Cc1n[nH]c2c1C(=O)N(C)C1=N[C@@H]3CCC[C@@H]3N12 | – | -7 | –
2100 | 55000 | 540 | – | – | CN1C(=O)c2c(nn(Cc3ccccc3)c2-c2ccccc2)N2C1=N[C@@H]1CCC[C@@H]12 | – | 1 | –
100 | 80000 | 55 | – | – | CN1C(=O)c2c(nn(C)c2Cc2ccccc2)N2C1=N[C@@H]1CCC[C@@H]12 | – | – | -26
400 | 29000 | 850 | – | – | CN1C(=O)c2c(Cc3ccccc3)nn(C)c2N2C1=N[C@@H]1CCC[C@@H]12 (racemic) | – | – | –
